Screening data from PubChem BioAssay.
JMJD2C inh: blocks human GASC-1 demethylase activity. 330,000 tested, 0.069% active. GST-JMJD2C(1-420) H3K9me3 demethylation, DELFIA europium. Q9H3R0. inhibition, % at 2.35 µM;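 active means more than half of a compound's replicate wells show inhibition beyond 50%, single wells judged on their own value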;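 further: signal counts dimethyl H3K9 product captured on neutravidin plate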
PP1 counter: blocks human PP1-alpha phosphatase, a PP5 counter-screen; inhibition, % at 6.7 µM; purified PP1alpha, OMFP fluorescence; 320,000 tested, 0.9% active;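 active means inhibition above the mean inhibition of all tested compounds plus 3 SD, computed separately for each screening campaign, cut at about 15% in these data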
m5-HT2A agonist: agonists of mouse serotonin 5-HT2A receptor (HTR2A). CHO-K1 mHTR2A beta-arrestin complementation, luminescence; percent of 30 µM serotonin response. 360,000 tested, 0.66% active. P35363. activation, % at 7.6 µM;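 active means activation above a run cutoff, the mean activation of all tested compounds plus 3 SD, cut at about 14% in these data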
Target sequence (P35363 whole entry, looked up): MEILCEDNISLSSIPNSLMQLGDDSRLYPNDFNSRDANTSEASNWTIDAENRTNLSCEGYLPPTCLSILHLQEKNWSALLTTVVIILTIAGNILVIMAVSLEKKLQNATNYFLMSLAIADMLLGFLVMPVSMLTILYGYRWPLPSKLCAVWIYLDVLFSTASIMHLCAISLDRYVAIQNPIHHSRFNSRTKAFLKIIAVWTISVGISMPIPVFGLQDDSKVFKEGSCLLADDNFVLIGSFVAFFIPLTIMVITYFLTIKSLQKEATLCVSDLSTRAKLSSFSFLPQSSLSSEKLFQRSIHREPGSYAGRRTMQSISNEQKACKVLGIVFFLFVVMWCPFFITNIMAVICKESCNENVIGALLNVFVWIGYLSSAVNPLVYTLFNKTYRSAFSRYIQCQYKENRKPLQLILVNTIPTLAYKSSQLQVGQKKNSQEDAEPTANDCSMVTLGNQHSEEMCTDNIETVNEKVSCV
PP5 primary: blocks human protein phosphatase 5 activity; purified PP5c, OMFP substrate fluorescence; inhibition, % at 6.7 µM; 320,000 tested, 0.18% active; AID 1987;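 active means inhibition above the campaign's mean inhibition across all tested compounds plus 3 SD, cut at about 9.5% in these data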
T cell modulator: modulates CD8 T cell binding to vesicles | 2C CD8+ T cell-vesicle binding, flow cytometry; active compounds read low | response (vesicle binding), % at 7 µM | 330,000 tested, 0.068% active | AID 2052;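 active means response, share of CD8 T cells binding vesicles, and their 90th percentile fluorescence all below set limits, cut at about 80% in these data, passing the limit was not always enough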;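 further: values below 100% mean blocked vesicle binding to the CD8+ T cells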
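Also added: QL9-peptide-loaded Drosophila micro-vesicles bearing Ld, ICAM-1 and B7-1; Test system: purified 2C TCR transgenic mouse naive CD8+ T cells; Measured by: cytometric PE anti-B7-1 and Alexa647 anti-CD8 signals after 1% paraformaldehyde fixation; Timing: binding step 1.5 h, 37 °C, antibody labelling 20 min, ice.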
Of the large screens only hits and unclear results are named; the others gave an inactive call. Most compounds without a hit are left out; they make up all but 1.7% or so of the library.

CC1(C(=O)NS(=O)(=O)c2ccc(Cl)s2)CCN1C(=O)Cc1ccc(-c2ccccc2)cc1 (configuration not stated)	none (no result: JMJD2C inh, PP1 counter, PP5 primary, T cell modulator)
Cc1ccc(S(=O)(=O)N2CCOC2CNC(=O)C(=O)NCCc2ccc(S(N)(=O)=O)cc2)cc1 (configuration not stated)	JMJD2C inh 61
Cc1c2cccn2cc[n+]1C	T cell modulator 78
CCN(CC)S(=O)(=O)c1cccc(-c2nnc(SCc3nc4ccccc4s3)o2)c1	none
Cc1ccc(NC2=C/C(=N\S(=O)(=O)c3cccs3)c3ccccc3C2=O)c(C)c1	none
COc1cc(/C=C2\N=C(c3ccccc3)OC2=O)ccc1OCc1c(C)no[n+]1[O-]	none
Cc1nc2ncnn2c(C)c1CCC(=O)NCCc1ccccc1	none
CCOC(=O)c1c(C)[nH]c(C(=O)CSc2nnc(Nc3ccccc3F)s2)c1C	PP1 counter 17.5
CC(=O)NC1C(=O)N(CCN2CCOCC2)c2ccc(C)cc21 (configuration not stated)	PP1 counter 57
COc1ccc(C(=O)OCC(=O)NCC2CCCCC2)cc1F	none (no result: JMJD2C inh, PP1 counter, PP5 primary, T cell modulator)
O=C(O)C1Nc2c(O)cccc2C2C=CCC12 (configuration not stated)	PP1 counter 50
COc1ccc(-n2ncc3c(N4CCN(c5cc(C)ccc5C)CC4)ncnc32)cc1	PP1 counter 17
O=S(=O)(Nc1cccc(-c2ccc(N3CCCCCC3)nn2)c1)c1ccccc1Cl	PP1 counter 17
CCOc1cc(/C=C(\C#N)C(=O)Nc2cccc(C(=O)O)c2)cc(Br)c1OC(=O)c1ccc(OC)cc1	PP1 counter 17
CCCN=Cc1c(CCC)[nH]n(-c2nc3ccccc3s2)c1=O	none
N#C/C(N=Nc1ccccc1O)=N\Nc1ccccc1O	JMJD2C inh 86.7
N#Cc1cc(-c2ccccc2)nnc1Sc1ccccc1	JMJD2C inh 101.6
Cc1ccccc1N1CCN(CCCN2C(=O)CC(=C(c3ccccc3)c3ccccc3)C2=O)CC1	none
Cc1ccc(NC(=O)COC(=O)c2c(-c3ccccc3)noc2C)cc1	none
O=c1cc(-c2ccccc2)[nH]n1-c1nc2ccccc2[nH]1	PP1 counter 16.7
c1ccc(OCc2nn3c(-c4ccco4)nnc3s2)cc1	PP1 counter 16
O=C(CCNC(=O)C1CCN(S(=O)(=O)c2ccccc2)CC1)NCc1ccccc1Cl	none
O=C(Nc1cccc(F)c1)c1ccccc1	none
O=c1[nH]c(C2CCCN(S(=O)(=O)c3ccccc3Cl)C2)nc2c1nnn2Cc1ccc2c(c1)OCCO2 (configuration not stated)	PP1 counter 16
O=c1c2ccccc2sn1-c1ccc(Cl)cc1Cl	none (no result: JMJD2C inh, PP1 counter, PP5 primary, T cell modulator)
COc1ccc(/C=C\C(=O)O[C@@H]2C(O)C(O[C@@H]3OC(C)[C@H](O[C@@H]4OCC(O[C@H]5O[C@H](CO)[C@@H](O)C(O)C5O)C(O)C4O)C(O)C3O)[C@H](OC(=O)[C@]34CCC(C)(C)C[C@@H]3C3=CCC5[C@@]6(C)CC(O)C(O[C@@H]7OC(CO)C(O)[C@H](O)[C@H]7O)[C@@](C)(C(=O)O)C6CC[C@@]5(C)[C@]3(CO)CC4)O[C@H]2C)cc1 (some centres not stated)	m5-HT2A agonist 16 (no result: PP1 counter, PP5 primary)
COc1ccc(CNC(=O)c2cc3c(s2)CN(Cc2ccccc2)C3)cc1	none
O=C(c1ccccc1F)N1CCc2ccccc21	T cell modulator 0.0
NC(=S)n1[nH]c(-c2ccc([N+](=O)[O-])cc2)c(N=Nc2cccc(Cl)c2)c1=O	none (no result: PP1 counter, PP5 primary, T cell modulator)
Cc1ccc(NC(=O)CC(=O)c2ccc([N+](=O)[O-])cc2)cc1S(=O)(=O)Nc1cccc(Cl)c1	PP1 counter 17.1
O=C(O)c1ccc(CSc2nnc(-c3ccc(Cl)cc3)o2)cc1	none
Cc1cccc(C)c1NC(=O)C(=O)NCC1CCCN1S(=O)(=O)c1ccccc1 (configuration not stated)	none
C=CC[C@H](CC(=O)N(CCO)Cc1ccccc1)C(=O)N[C@@H](COC(=O)[C@@H](CC=C)Cc1ccc(F)cc1)Cc1c[nH]c2ccccc12	none (no result: PP1 counter, PP5 primary)
COC(=O)N1CCN(c2ccc(Cl)c(Cl)c2)CC1	none
CCCCn1c(-c2ccc(Cl)c(Cl)c2)nc2cc3[nH]c(=O)c(C(C)C)nc3cc21	PP1 counter 15.8
O=C(Cc1nnc(NC(=O)c2ccccc2)s1)N/N=C/c1ccco1	T cell modulator 0.0
O=c1cc(CN2CCN(C/C=C/c3ccccc3)CC2)c2cc(O)c(-c3ccccc3)cc2o1	none
COc1ccc(C(CNC(=O)C(CCSC)NC(=O)c2ccccc2Cl)N2CCCCC2)cc1 (configuration not stated)	none
Cn1nnc(NC(=S)NC(=O)c2cccc3ccccc23)n1	none
Cc1ccc(C(=O)c2oc3ccccc3c2N)cc1	none
CCOC(=O)c1ccc(N/C=C\C(=O)c2cccc(OC)c2)cc1	none
CCC(C)(C)NS(=O)(=O)c1cc(CN2C(=O)c3cccnc3C2=O)ccc1OC	none
C#CCOCCOCCOCCNc1nc(N2CCN(C(=O)CCCCCCCCCCNC(=O)[C@H]([C@@H](C)CC)n3cc(CCCCN=C(N)N)nn3)CC2)nc(N2CCN(C(=O)CCCCCCCCCCNC(=O)[C@H](CCCN=C(N)N)n3cc(C[C@@H](C)CC)nn3)CC2)n1	PP1 counter 68, PP5 primary 9.8 (no result: m5-HT2A agonist)
O=C(O)COc1ccc(Cl)cc1C1CCCCC1	none (no result: JMJD2C inh, PP1 counter, PP5 primary, T cell modulator)
CCOC(=O)c1c(NC(=O)COC(=O)CC(NC(C)=O)c2ccccc2)sc(C(=O)NC)c1C (configuration not stated)	none
COCc1cccc(-c2csc(C(NC(C)=O)c3cccc(OC)c3)n2)c1 (configuration not stated)	none (no result: JMJD2C inh, PP1 counter, PP5 primary, T cell modulator)
CC(/C=N/Nc1nnc2c(n1)[nH]c1ccccc12)=C\c1ccco1	PP1 counter 16.4
Nc1ccc(N(c2ccccc2)c2ccc(N)cc2)cc1	PP1 counter 17.1
CCOc1ccc(NC(=O)Nc2ccc3nsnc3c2)cc1	none
Cc1ccc(NC(=O)Cn2nnc(C(=O)Nc3ccc(C)c(C)c3)c2N)cc1	PP1 counter 16
Cc1nc(-c2ccccc2)c(-c2ccccc2)[nH]1	none
CN(CCCC1CCCC1)C(=O)CC1C(=O)NCCN1Cc1cccc(F)c1F (configuration not stated)	none
CCOc1ccc(-n2c(-c3ccccc3)nnc2-c2ccccc2)cc1	PP1 counter 16
COC(=O)[C@]12CCCCC=C1N(Cc1ccc3c(c1)OCO3)C(=O)[C@H](CC(=O)NCCCCc1ccccc1)C2	none (no result: JMJD2C inh, PP1 counter, PP5 primary, T cell modulator)
CC(c1ccccc1)N1C(=O)/C(=C/c2ccncc2)SC1=S (configuration not stated)	PP1 counter 17
O=C(CSc1nnc(CNC(=O)c2ccccc2F)o1)NCCc1ccccc1	JMJD2C inh 108
